Measurements: article PMC3268354 (Bioorganic & Medicinal Chemistry Letters, 2012)

What was measured:
cPLA2α = experiment: reported cPLA2α inhibition of training and test set compounds; format: biochemical; conditions: assigned from reported activity of training set compounds
[1] = tested on: cPLA2α-mediated AA release in human monocytes; experiment: cPLA2α-mediated AA release in Ca2+-ionophore A23187-stimulated human monocytes; format: cell-based; conditions: human monocytes stimulated with A23187
Method in brief: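 Human monocytes were stimulated with Ca2+-ionophore A23187 in the presence of test compound, and arachidonic acid release was measured. Inhibition is expressed as IC50. A reference cPLA2α inhibitor was run as an assay control.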

Row | Compound | Class (activity class assigned for HipHop refine model) (cPLA2α) | inhibition of AA release [1]
1 | CCCCCCCCCCCCCCC(=O)C(=O)NCCCC(=O)O [Compound 1] | Active | 
2 | O=C(COc1ccc(SCCCCCc2ccccc2)cc1)COc1ccc(C(=O)O)cc1 [Compound 6] | Highly active | 
3 | CCCCCCCCCCOc1ccc(OCC(=O)COc2ccc(C(=O)O)cc2)cc1 [Compound 7] | Highly active | 
4 | O=C(COc1ccc(SCCCCSc2nccs2)cc1)COc1ccc(C(=O)O)cc1 [Compound 14] | Active | 
5 | O=C(COc1ccc(C(=O)O)cc1)COc1ccc(C(=O)NCCCCc2ccccc2)cc1 [Compound 16] | Inactive | 
6 | CN(CCc1ccccc1)C(=O)CSc1ccc(OCC(=O)COc2ccc(C(=O)O)cc2)cc1 [Compound 17] | Inactive | 
7 | Cn1ccnc1SCCCCOc1ccc(OCC(=O)COc2ccc(C(=O)O)cc2)cc1 [Compound 18] | Inactive | 
8 | N-{(2S,4R)-4-(biphenyl-2-ylmethyl-isobutyl-amino)-1-[2-(2,4-difluorobenzoyl)-benzoyl]-pyrrolidin-2-ylmethyl}-3-[4-(2,4-dioxothiazolidin-5-ylidenemethyl)-phenyl]acrylamide [Compound 43] |  | inhibited AA release as expected
